We go through ten compounds from ChEMBL document CHEMBL3272083, “Antiinflammatory and analgesic diastereoisomeric derivatives of indan-5-acetic acid” (J Med Chem, 1978).

Some results are limits rather than exact numbers.

In series [1] the test system is Rattus norvegicus. As to the kind of experiment: Analgesic activity in po dosed rat assessed as inhibition of phenylbenzoquinone-induced writhing administered in 1% w/v arabic gum. It counts as functional. The essentials: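 Oral dosing in 1% w/v arabic gum vehicle. Read-out was antagonism of writhing produced by phenylbenzoquinone. ED50 with 95% confidence limits was calculated by Bliss's method.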
(In general: An intraperitoneal irritant provokes the stretching counted in writhing tests.)

Series [2] has as its system Rattus norvegicus. As to the kind of experiment: Antiinflammatory activity in po dosed rat assessed as inhibition of carrageenan-induced edema administered in 1% w/v arabic gum. The series is classed as functional. The essentials:
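Given orally in 1% w/v arabic gum vehicle. Read-out was carrageenan-induced edema. ED50 and 95% confidence limits were derived by Bliss's method.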

Series [3] in a line: (§1) Gastrointestinal toxicity in po dosed rat assessed as ulcerogenic activity after 6 hrs administered in 1% w/v arabic gum. The following applies: in vivo, read-out: UD50. The series is classed as organism-based. The essentials: (§2)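 Fasted rats dosed orally, compound suspended in 1% w/v arabic gum. Stomachs examined 6 h after dosing; gastric ulcer intensity graded on a 0–3 scale. The 50% ulcerogenic dose (UD50) was read graphically.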

Series [4] concerns Rattus norvegicus. The description is as §1. It counts as organism-based. To be noted: in vivo, 6 h. The essentials:
as §2

Where [5] appears, read: Rattus norvegicus, po, read-out: ED50.

As to `CC1Cc2ccc(CC(=O)O)cc2C1` (racemic), the ED50 (usually the dose at which the effect has come halfway, by size or by number of responders) with Rattus norvegicus [1] (setting [5]) came out at 175 mg/kg.

On to `CC(C)Cc1ccc(C(C)C(=O)O)cc1` (centres undefined) [IBUPROFEN], for which the 50% effective dose (ED50) was determined as 17 mg/kg with Rattus norvegicus [1] (setting [5]) and 44 mg/kg in the series with Rattus norvegicus [2] (setting [5]). For the same compound, the TD50 at 6 h in series [3] came to 40 mg/kg.

With `CC(C(=O)O)c1ccc2c(c1)CC(C(C)C)C2` (single isomer, unassigned; (-)) [ISOPROFEN], the values for the ED50 in the series with Rattus norvegicus [1] and in the series on Rattus norvegicus [2] were 17 mg/kg and 32 mg/kg, respectively. For the same compound, the UD50 with Rattus norvegicus [4] is 87 mg/kg.

`CCC1Cc2ccc(CC(=O)O)cc2C1` (racemic): the ED50 in the series on Rattus norvegicus [1] (setting [5]) was 104 mg/kg; with Rattus norvegicus [2] (setting [5]), over 256 mg/kg. For the same compound, the TD50 at 6 h in series [3] came to 125 mg/kg.

For the compound `CC(C(=O)O)c1ccc2c(c1)CC(C(C)C)C2` (racemic) [ISOPROFEN], the ED50 in the series on Rattus norvegicus [1] (setting [5]) was 9 mg/kg; in the series with Rattus norvegicus [2] (setting [5]), 29 mg/kg. The TD50 at 6 h in series [3] came to 62 mg/kg.

As to `CC(C)C1Cc2ccc(CC(=O)O)cc2C1` (racemic), the ED50 with Rattus norvegicus [1] (setting [5]) was 57 mg/kg; in the series on Rattus norvegicus [2] (setting [5]) it was 155 mg/kg. Further, the TD50 at 6 h in series [3] was determined as 335 mg/kg.

With `CC1Cc2ccc(C(C)C(=O)[O-])cc2C1.[Na+]` (racemic), the ED50 in the series on Rattus norvegicus [1] (setting [5]) was 24 mg/kg.

`CC(C(=O)O)c1ccc2c(c1)CC(C(C)C)C2` (single isomer, unassigned; (+)) [ISOPROFEN]: the ED50 in the series with Rattus norvegicus [1] was 10 mg/kg; in the series on Rattus norvegicus [2], 24 mg/kg. The UD50 with Rattus norvegicus [4] worked out at 46 mg/kg.

For the compound `CCC1Cc2ccc(C(C)C(=O)O)cc2C1` (racemic), the 50% effective dose (ED50) in the series on Rattus norvegicus [1] (setting [5]) was 6 mg/kg; with Rattus norvegicus [2] (setting [5]), 36 mg/kg. Besides, the TD50 at 6 h in series [3] is 65 mg/kg.

On to `CC(C)[C@@H]1Cc2ccc([C@H](C)C(=O)O)cc2C1`, for which the ED50 with Rattus norvegicus [1] (setting [5]) is 9 mg/kg.
